ChEMBL document CHEMBL4609978, “Synthesis and evaluation of 2'-dihalo ribonucleotide prodrugs with activity against hepatitis C virus” (Bioorg Med Chem, 2020)

Tested on: not listed separately
Experiment: Cytotoxicity against human HuH7 cells assessed as reduction in cell viability
Assay type: cell-based, Huh-7
Conditions: read-out: TD50 (the source's name)
Molecule CC(C)OC(=O)[C@H](C)N[P@](=O)(OC[C@H]1O[C@@H](n2ccc(=O)[nH]c2=O)[C@](Cl)(Br)[C@@H]1O)Oc1ccccc1 has a CC50 of 80000 nM.

Tested on: Hepatitis C virus
Experiment: Antiviral activity against HCV genotype 1b Con1 expressing NS5B S282T mutant infected in human HuH7 replicon cells assessed as inhibition of viral replication after 4 days by luciferase reporter gene based assay
Assay type: functional, organism-based, Hepacivirus hominis
Conditions: subtype 1b Con1, Huh-7, 96 h
CC(C)OC(=O)[C@H](C)N[P@](=O)(OC[C@H]1O[C@@H](n2ccc(=O)[nH]c2=O)[C@](Cl)(Br)[C@@H]1O)Oc1ccccc1 gave an EC50 of 161 nM.

Tested on: not listed separately
Experiment: Unbound drug level in human plasma
Assay type: ADME, cell-free
Conditions: not given
Work on CC(C)OC(=O)[C@H](C)N[P@](=O)(OC[C@H]1O[C@@H](n2ccc(=O)[nH]c2=O)[C@](Cl)(Br)[C@@H]1O)Oc1ccccc1 yielded a fraction unbound of 0.113.

Tested on: Hepatitis C virus
Experiment: Antiviral activity against HCV genotype 2a expressing wild type NS5B infected in human HuH7 replicon cells assessed as inhibition of viral replication after 4 days by luciferase reporter gene based assay
Assay type: functional, organism-based, Hepacivirus hominis
Conditions: subtype 2a, Huh-7, 96 h
With CC(C)OC(=O)[C@H](C)N[P@](=O)(OC[C@H]1O[C@@H](n2ccc(=O)[nH]c2=O)[C@](Cl)(Br)[C@@H]1O)Oc1ccccc1 the EC50 was 188 nM.

Tested on: Hepatitis C virus
Experiment: Antiviral activity against HCV genotype 2a expressing NS5B S282T mutant infected in human HuH7 replicon cells assessed as inhibition of viral replication after 4 days by luciferase reporter gene based assay
Assay type: functional, organism-based, Hepacivirus hominis
Conditions: subtype 2a, Huh-7, 96 h
In the case of CC(C)OC(=O)[C@H](C)N[P@](=O)(OC[C@H]1O[C@@H](n2ccc(=O)[nH]c2=O)[C@](Cl)(Br)[C@@H]1O)Oc1ccccc1, the EC50 is reported as 262 nM.

Tested on: Hepatitis C virus
Experiment: Antiviral activity against HCV genotype 1b Con1 infected in human HuH7 replicon cells assessed as inhibition of viral replication after 3 days by luciferase reporter gene assay
Assay type: functional, organism-based, Hepacivirus hominis
Conditions: subtype 1b Con1, Huh-7, 72 h
Procedure, shortened: (§1)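 Stable subgenomic replicon cell lines (genotype 1a-H77 or 1b-Con1) carrying a luciferase reporter; compounds added in DMEM with 5% FBS, cells incubated 3 days with or without compound, then lysed and luciferase activity read; EC50 from nonlinear regression fit to 4-parameter logistic equation.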
CC(C)OC(=O)[C@H](C)N[P@](=O)(OC[C@H]1O[C@@H](n2ccc(=O)[nH]c2=O)[C@](Cl)(Br)[C@@H]1O)Oc1ccccc1 showed an EC50 of 147 nM.

Tested on: Hepatitis C virus
Experiment: Antiviral activity against HCV genotype 1b Con1 expressing wild type NS5B infected in human HuH7 replicon cells assessed as inhibition of viral replication after 4 days by luciferase reporter gene based assay
Assay type: functional, organism-based, Hepacivirus hominis
Conditions: subtype 1b Con1, Huh-7, 96 h
For CC(C)OC(=O)[C@H](C)N[P@](=O)(OC[C@H]1O[C@@H](n2ccc(=O)[nH]c2=O)[C@](Cl)(Br)[C@@H]1O)Oc1ccccc1, the EC50 was 30.4 nM.

Tested on: not listed separately
Experiment: Prodrug conversion in Beagle dog liver assessed as nucleotide triphosphate level at 5 mg/kg, po co-dosed with 5 mg/kg sofosbuvir measured after 24 hrs by LC-MS/MS analysis
Assay type: ADME, organism-based, Canis lupus familiaris
Conditions: in vivo
Procedure, shortened: (§2)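 Beagle dogs (3 per time point) given single oral prodrug 5 mg/kg in EtOH:PEG-400:Phosal 53 MCT (10:30:60, w/w), cassette-dosed with sofosbuvir 5 mg/kg as internal standard; liver biopsies at 4 or 24 h, flash frozen, triphosphate measured by LC-MS/MS.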
CC(C)OC(=O)[C@H](C)N[P@](=O)(OC[C@H]1O[C@@H](n2ccc(=O)[nH]c2=O)[C@](Cl)(Br)[C@@H]1O)Oc1ccccc1 gave a Drug metabolism of 1.02 µM.

Tested on: not listed separately
Experiment: Prodrug conversion in Beagle dog liver assessed as nucleotide triphosphate level at 5 mg/kg, po administered as single dose measured after 4 hrs by LC-MS/MS analysis
Assay type: ADME, organism-based, Canis lupus familiaris
Conditions: in vivo
In the case of CC(C)OC(=O)[C@H](C)N[P@](=O)(OC[C@H]1O[C@@H](n2ccc(=O)[nH]c2=O)[C@](Cl)(Br)[C@@H]1O)Oc1ccccc1, the Drug metabolism is reported as 0.088 µM.

Tested on: not listed separately
Experiment: Unbound drug level in dog plasma
Assay type: ADME, cell-free, Canis lupus familiaris
Conditions: not given
CC(C)OC(=O)[C@H](C)N[P@](=O)(OC[C@H]1O[C@@H](n2ccc(=O)[nH]c2=O)[C@](Cl)(Br)[C@@H]1O)Oc1ccccc1 gave a fraction unbound of 0.213.

Tested on: not listed separately
Experiment: Prodrug conversion in Beagle dog liver assessed as nucleotide triphosphate level at 5 mg/kg, po co-dosed with 5 mg/kg sofosbuvir measured after 4 hrs by LC-MS/MS analysis
Assay type: ADME, organism-based, Canis lupus familiaris
Conditions: in vivo
Procedure, shortened: as §2
Molecule CC(C)OC(=O)[C@H](C)N[P@](=O)(OC[C@H]1O[C@@H](n2ccc(=O)[nH]c2=O)[C@](Cl)(Br)[C@@H]1O)Oc1ccccc1 has a Drug metabolism of 1.59 µM.

Tested on: Hepatitis C virus
Experiment: Antiviral activity against HCV genotype 4a expressing wild type NS5B infected in human HuH7 replicon cells assessed as inhibition of viral replication after 4 days by luciferase reporter gene based assay
Assay type: functional, organism-based, Hepacivirus hominis
Conditions: subtype 4a, Huh-7, 96 h
Work on CC(C)OC(=O)[C@H](C)N[P@](=O)(OC[C@H]1O[C@@H](n2ccc(=O)[nH]c2=O)[C@](Cl)(Br)[C@@H]1O)Oc1ccccc1 yielded an EC50 of 29.9 nM.

Tested on: not listed separately
Experiment: Prodrug conversion in Beagle dog liver assessed as nucleotide triphosphate level at 5 mg/kg, po administered as single dose measured after 24 hrs by LC-MS/MS analysis
Assay type: ADME, organism-based, Canis lupus familiaris
Conditions: in vivo
Work on CC(C)OC(=O)[C@H](C)N[P@](=O)(OC[C@H]1O[C@@H](n2ccc(=O)[nH]c2=O)[C@](Cl)(Br)[C@@H]1O)Oc1ccccc1 yielded a Drug metabolism of 0.049 µM.

Tested on: not listed separately
Experiment: Prodrug conversion in human primary hepatocytes assessed as nucleotide triphosphate level at 100 uM incubated for 4 hrs followed by compound wash-out for 20 hrs and measured following 4 hrs incubation period by LC-MS/MS analysis
Assay type: ADME, cell-based, Hepatocyte
Conditions: not given
Procedure, shortened: (§3)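 Cryopreserved primary human hepatocytes plated ~55,000 viable cells/well on collagen, medium changed after 4–6 h to Williams E maintenance medium with Geltrex 0.35 mg/mL, overnight at 37 °C; prodrug 100 µM for 4 h, then washed; second plate held a further 20 h drug-free; cells washed with ice-cold HBSS, triphosphate measured by LC-MS/MS at 4 or 24 h.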
CC(C)OC(=O)[C@H](C)N[P@](=O)(OC[C@H]1O[C@@H](n2ccc(=O)[nH]c2=O)[C@](Cl)(Br)[C@@H]1O)Oc1ccccc1 showed a Drug metabolism of 110 µM.

Tested on: Hepatitis C virus
Experiment: Antiviral activity against HCV genotype 3a expressing NS5B S282T mutant infected in human HuH7 replicon cells assessed as inhibition of viral replication after 4 days by luciferase reporter gene based assay
Assay type: functional, organism-based, Hepacivirus hominis
Conditions: subtype 3a, Huh-7, 96 h
CC(C)OC(=O)[C@H](C)N[P@](=O)(OC[C@H]1O[C@@H](n2ccc(=O)[nH]c2=O)[C@](Cl)(Br)[C@@H]1O)Oc1ccccc1 showed an EC50 of 142 nM.

Tested on: Hepatitis C virus
Experiment: Antiviral activity against HCV genotype 6a expressing wild type NS5B infected in human HuH7 replicon cells assessed as inhibition of viral replication after 4 days by luciferase reporter gene based assay
Assay type: functional, organism-based, Hepacivirus hominis
Conditions: subtype 6a, Huh-7, 96 h
Work on CC(C)OC(=O)[C@H](C)N[P@](=O)(OC[C@H]1O[C@@H](n2ccc(=O)[nH]c2=O)[C@](Cl)(Br)[C@@H]1O)Oc1ccccc1 yielded an EC50 of 22.7 nM.

Tested on: Hepatitis C virus
Experiment: Antiviral activity against HCV genotype 1a H77 infected in human HuH7 replicon cells assessed as inhibition of viral replication after 3 days by luciferase reporter gene assay
Assay type: functional, organism-based, Hepacivirus hominis
Conditions: subtype 1a H77, Huh-7, 72 h
Procedure, shortened: as §1
For CC(C)OC(=O)[C@H](C)N[P@](=O)(OC[C@H]1O[C@@H](n2ccc(=O)[nH]c2=O)[C@](Cl)(Br)[C@@H]1O)Oc1ccccc1, the EC50 was 114 nM.

Tested on: not listed separately
Experiment: Prodrug conversion in human primary hepatocytes assessed as nucleotide triphosphate level at 100 uM incubated for 4 hrs and followed by compound washout for 20 hrs and measured following 24 hrs incubation period by LC-MS/MS analysis
Assay type: ADME, cell-based, Hepatocyte
Conditions: not given
Procedure, shortened: as §3
In the case of CC(C)OC(=O)[C@H](C)N[P@](=O)(OC[C@H]1O[C@@H](n2ccc(=O)[nH]c2=O)[C@](Cl)(Br)[C@@H]1O)Oc1ccccc1, the Drug metabolism is reported as 22 µM.

Tested on: Hepatitis C virus
Experiment: Antiviral activity against HCV genotype 3a expressing wild type NS5B infected in human HuH7 replicon cells assessed as inhibition of viral replication after 4 days by luciferase reporter gene based assay
Assay type: functional, organism-based, Hepacivirus hominis
Conditions: subtype 3a, Huh-7, 96 h
For CC(C)OC(=O)[C@H](C)N[P@](=O)(OC[C@H]1O[C@@H](n2ccc(=O)[nH]c2=O)[C@](Cl)(Br)[C@@H]1O)Oc1ccccc1, the EC50 was 31.4 nM.

Tested on: not listed separately
Experiment: Intrinsic clearance in dog hepatocytes
Assay type: ADME, cell-based, Canis lupus familiaris, Hepatocyte
Conditions: read-out: CLH (converted)
Molecule CC(C)OC(=O)[C@H](C)N[P@](=O)(OC[C@H]1O[C@@H](n2ccc(=O)[nH]c2=O)[C@](Cl)(Br)[C@@H]1O)Oc1ccccc1 has a CLint scaled of 113 mL/min/kg.
